Source: ChEMBL document CHEMBL3813689, “Discovery of Potent Benzofuran-Derived Diapophytoene Desaturase (CrtN) Inhibitors with Enhanced Oral Bioavailability for the Treatment of Methicillin-Resistant Staphylococcus aureus (MRSA) Infections” (J Med Chem, 2016)
Activity calls are given as the source filed them. The rule behind the calls is not given here.

Columns and labels:
[1] = molecular target: Voltage-gated inwardly rectifying potassium channel KCNH2 (Homo sapiens, UniProt Q12809); experiment: Inhibition of human ERG expressed in CHO cells by Qpatch-clamp method; assay type: cell-based
Staphylococcus aureus [2] = experiment: Sensitization of methicillin-resistant Staphylococcus aureus USA300 LAC to H2O2 assessed as bacterial survival at 1 uM measured after 24 hrs (reference value: 14.2%); assay type: functional
Staphylococcus aureus [3] = experiment: Sensitization of methicillin-resistant Staphylococcus aureus Mu50 to H2O2 assessed as bacterial survival at 1 uM measured after 24 hrs (reference value: 25.3%); assay type: functional; conditions: Mu50, 24 h
[4] = Aqueous solubility of the compound by HPLC method; assay type: physicochemical
How it was run: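 Calibration with standards at 50, 100, 200, 400 and 800 µg/mL in methanol (peak area vs concentration). 10 mg solid stirred in 1 mL pure water for 24 h, more added if still clear; syringe-filtered, 10 µL injected; solubility read from calibration curve.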

Staphylococcus aureus [5] = experiment: Inhibition of staphyloxanthin pigment formation in methicillin-resistant Staphylococcus aureus USA300 LAC after 48 hrs by spectrophotometric method; assay type: functional, organism-based
How it was run: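 MRSA grown in 4 mL TSB with 40 µL compound (2-fold serial dilutions from 20 mM DMSO stock) at 37 °C for 48 h, triplicate. Cells washed twice in PBS, pigment extracted with methanol, OD450 measured; IC50 from dose-response fit.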

Staphylococcus aureus [6] = experiment: Suppression in growth of Staphylococcus aureus Newman at 0.2 mM measured after overnight incubation by spectrophotometric method; assay type: organism-based; conditions: in vitro, 200 µM
How it was run: (§1)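 Compound from 20 mM DMSO stock diluted in TSB to final 0.2 or 0.05 mM; DMSO growth controls; paraffin overlay. Overnight cultures inoculated to final OD600 ≈ 0.05; incubated at 37 °C overnight with OD600 read every 30 min.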

Staphylococcus aureus [7] = experiment: Suppression in growth of methicillin-resistant Staphylococcus aureus Mu50 at 0.05 mM measured after overnight incubation by spectrophotometric method; assay type: organism-based; conditions: 50 µM; how it was run: as §1
Staphylococcus aureus [8] = experiment: Suppression in survival of Staphylococcus aureus Newman at 0.2 mM measured after overnight incubation by spectrophotometric method; assay type: ADME, organism-based; conditions: 200 µM; how it was run: as §1
Staphylococcus aureus [9] = experiment: Sensitization of Staphylococcus aureus Newman to immune clearance in human whole blood assessed as bacterial survival at 1 uM measured after 24 hrs (reference value: 26.7%); assay type: functional
Staphylococcus aureus [10] = experiment: Suppression in survival of methicillin-resistant Staphylococcus aureus USA400 MW2 at 0.05 mM measured after overnight incubation by spectrophotometric method; assay type: ADME, organism-based; conditions: 50 µM; how it was run: as §1
Staphylococcus aureus [11] = experiment: Suppression in survival of methicillin-resistant Staphylococcus aureus USA300 LAC at 0.2 mM measured after overnight incubation by spectrophotometric method; assay type: ADME, organism-based; conditions: 200 µM; how it was run: as §1
Staphylococcus aureus [12] = experiment: Suppression in survival of methicillin-resistant Staphylococcus aureus Mu50 at 0.05 mM measured after overnight incubation by spectrophotometric method; assay type: ADME, organism-based; conditions: 50 µM; how it was run: as §1
Staphylococcus aureus [13] = experiment: Sensitization of methicillin-resistant Staphylococcus aureus USA300 LAC to H2O2 assessed as reduction in bacterial survival at 1 uM measured after 24 hrs relative to control; assay type: functional
How it was run: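 Strains grown 24 h in TSB with or without inhibitor, washed twice in PBS, then diluted to 4 × 10^6 CFU per 250 µL reaction. H2O2 added to a final 1.5%. Tubes sealed and held 30 min at 37 °C. Reaction stopped with 1000 U/mL catalase. Survivors counted as CFU by serial dilution on TSA plates and compared with untreated (mock) bacteria.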

Staphylococcus aureus [14] = experiment: Antibacterial activity against Staphylococcus aureus USA400 MW2 infected Balb/c mouse assessed as reduction of bacterial survival in liver at 1.3 mg, ip bid administered for 4.5 days followed by bacterial infection measured after 5 days; assay type: functional
How it was run: (§2)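 Female BALB/c mice, 6–8 weeks. Compound in sterile water ip once and every 12 h for 108 h, total 50 or 200 mg/kg; water controls. Infected 12 h after first dose with 4 × 10^7 CFU USA400 MW2 (100 µL). Killed 5 days post infection; liver or kidney CFU counted on TSA after homogenising in PBS/0.1% Triton X-100. n = 13; two-tailed Mann-Whitney.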

Staphylococcus aureus [15] = experiment: Antibacterial activity against Staphylococcus aureus USA400 MW2 infected Balb/c mouse assessed as reduction of bacterial survival in kidney at 1.3 mg, ip bid administered for 4.5 days followed by bacterial infection measured after 5 days; assay type: functional, organism-based; how it was run: as §2
Staphylococcus aureus [16] = experiment: Antibacterial activity against Staphylococcus aureus Mu50 infected Balb/c mouse assessed as reduction of bacterial survival in liver at 1.3 mg, ip bid administered for 4.5 days followed by bacterial infection measured after 5 days; assay type: functional
Staphylococcus aureus [17] = experiment: Antibacterial activity against Staphylococcus aureus Mu50 infected Balb/c mouse assessed as reduction of bacterial survival in kidney at 5.2 mg, ip bid administered for 4.5 days followed by bacterial infection measured after 5 days; assay type: functional
[18] = Total plasma clearance in Sprague-Dawley rat at 5 mg/kg, iv administered as single dose; assay type: ADME, organism-based
How it was run: (§3)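 Male SD rats, 3 per group, single iv 5 mg/kg or oral 10 mg/kg. Blood sampled 0.083 (iv only), 0.25, 0.5, 1, 2, 4, 6, 8, 24 h postdose; plasma separated at 4 °C, stored −80 °C, analysed within 1 week. Parameters from plasma concentration-time data; F from dose-normalized AUC, oral vs iv.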

Rattus norvegicus = experiment: Dose normalized AUC (0 to infinity) in Sprague-Dawley rat at 5 mg/kg, iv administered as single dose; assay type: ADME, organism-based; conditions: in vivo; how it was run: as §3
[19] = Oral bioavailability in Sprague-Dawley rat at 10 mg/kg administered as single dose; assay type: ADME, organism-based; conditions: in vivo; how it was run: as §3
Trichophyton rubrum = experiment: Antifungal activity against Trichophyton rubrum measured after 7 days by serial dilution method; assay type: functional
How it was run: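 Broth serial dilution MIC per NCCLS in RPMI 1640 buffered with 0.165 M MOPS; compounds in DMSO diluted in medium. Dermatophytes incubated at 28 °C, read at 7 days. MIC taken as lowest concentration giving ≥80% growth inhibition versus control (turbidity).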

[20] = molecular target: T1, 4,4'-diapophytoene desaturase (4,4'-diaponeurosporene-forming) (Staphylococcus aureus (strain Newman)) (UniProt O07855); conditions: Staphylococcus aureus subsp. aureus str. Newman; 1 uM
T1 sequence (whole entry): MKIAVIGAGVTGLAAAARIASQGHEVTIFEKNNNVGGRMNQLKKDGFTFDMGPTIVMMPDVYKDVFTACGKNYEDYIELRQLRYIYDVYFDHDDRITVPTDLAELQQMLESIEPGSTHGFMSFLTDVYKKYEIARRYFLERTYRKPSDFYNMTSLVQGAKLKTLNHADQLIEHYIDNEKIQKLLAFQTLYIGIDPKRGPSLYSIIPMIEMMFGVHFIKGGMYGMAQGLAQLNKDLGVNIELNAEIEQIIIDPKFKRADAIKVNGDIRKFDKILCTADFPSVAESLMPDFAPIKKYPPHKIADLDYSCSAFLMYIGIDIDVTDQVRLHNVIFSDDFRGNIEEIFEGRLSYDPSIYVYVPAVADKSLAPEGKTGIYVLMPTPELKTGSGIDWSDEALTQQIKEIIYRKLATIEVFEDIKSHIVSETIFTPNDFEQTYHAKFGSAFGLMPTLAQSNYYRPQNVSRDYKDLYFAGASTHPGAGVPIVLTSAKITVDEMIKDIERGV

Voltage-gated inwardly rectifying potassium channel KCNH2, sequence (Q12809 whole entry): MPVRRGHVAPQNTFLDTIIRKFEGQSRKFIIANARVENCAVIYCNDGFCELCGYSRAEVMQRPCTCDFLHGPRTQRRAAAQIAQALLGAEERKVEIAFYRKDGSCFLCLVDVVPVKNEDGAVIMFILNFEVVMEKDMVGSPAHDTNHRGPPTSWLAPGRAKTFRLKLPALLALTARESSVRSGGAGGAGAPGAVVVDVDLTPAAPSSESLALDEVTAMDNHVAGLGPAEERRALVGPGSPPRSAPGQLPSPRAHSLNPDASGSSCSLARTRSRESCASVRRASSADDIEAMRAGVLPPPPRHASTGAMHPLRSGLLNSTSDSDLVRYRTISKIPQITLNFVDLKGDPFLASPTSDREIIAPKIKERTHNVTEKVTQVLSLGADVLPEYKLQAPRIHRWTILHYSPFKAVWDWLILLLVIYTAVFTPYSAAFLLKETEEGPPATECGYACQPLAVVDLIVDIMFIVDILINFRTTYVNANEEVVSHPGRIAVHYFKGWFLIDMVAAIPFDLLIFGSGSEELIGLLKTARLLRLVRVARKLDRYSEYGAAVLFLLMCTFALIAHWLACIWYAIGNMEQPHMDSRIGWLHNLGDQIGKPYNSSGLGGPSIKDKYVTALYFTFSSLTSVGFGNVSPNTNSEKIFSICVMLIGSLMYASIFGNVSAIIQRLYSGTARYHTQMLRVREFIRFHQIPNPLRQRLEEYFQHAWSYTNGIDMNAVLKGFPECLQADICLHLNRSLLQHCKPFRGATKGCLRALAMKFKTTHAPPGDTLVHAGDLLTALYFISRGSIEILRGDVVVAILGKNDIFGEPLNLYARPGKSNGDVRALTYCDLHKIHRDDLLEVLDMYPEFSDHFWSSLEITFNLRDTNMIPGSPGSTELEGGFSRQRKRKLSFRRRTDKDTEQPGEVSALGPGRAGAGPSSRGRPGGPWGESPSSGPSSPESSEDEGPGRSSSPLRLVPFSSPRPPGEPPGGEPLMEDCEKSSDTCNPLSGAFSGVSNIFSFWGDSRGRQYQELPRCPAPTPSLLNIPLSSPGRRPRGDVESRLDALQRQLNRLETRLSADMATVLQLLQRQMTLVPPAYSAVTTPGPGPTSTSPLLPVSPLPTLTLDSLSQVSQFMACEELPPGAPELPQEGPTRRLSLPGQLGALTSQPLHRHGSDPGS

Q: What does the source list for CN(C/C=C/c1ccc(C(F)(F)F)cc1)Cc1cccc2ccoc12.Cl?
A: IC50 [1]: 3710 nM; survival at 1 µM (Staphylococcus aureus [2]): 0.7%; survival at 1 µM (Staphylococcus aureus [3]): 4.3%; solubility [4]: 10000 µg/mL; IC50 (Staphylococcus aureus [5]): 3.39 nM; Activity (Staphylococcus aureus [6]): Non-toxic; Activity (Staphylococcus aureus [7]): Non-toxic; Activity (Staphylococcus aureus [8]): Non-toxic; survival at 1 µM (Staphylococcus aureus [9]): 0.8%; Activity (Staphylococcus aureus [10]): Non-toxic; Activity (Staphylococcus aureus [11]): Non-toxic; Activity (Staphylococcus aureus [12]): Non-toxic; fold change (FC) (Staphylococcus aureus [13]): 20; Activity (Staphylococcus aureus [14]): 0.71 deltalog10CFU; Activity (Staphylococcus aureus [15]): Active; Activity (Staphylococcus aureus [16]): 2.94 deltalog10CFU; Activity (Staphylococcus aureus [17]): 1.11 deltalog10CFU; clearance [18]: 54.3 mL/min/kg; AUC/dose (Rattus norvegicus): 1299.47 ng/mL.hr/(mg/kg); bioavailability [19]: 42.2%; MIC80 (Trichophyton rubrum): 16 µg/mL; inhibition [20]: Active
